Measured values taken from ChEMBL document CHEMBL4706672 (J Med Chem, 2021).
The source made the active and inactive calls. The calls are words filed in the database; no cut-off is given here.

Columns and labels:
MIA PaCa-2 = assay: Antiproliferative activity against human MIA PaCa-2 cells assessed as reduction in cell viability incubated for 3 days by MTT assay; type: functional, cell-based; details: MIA PaCa-2, 72 h
Method in brief: (§1)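 MTT assay. Cells were seeded at 3000–6000/well and incubated overnight, then exposed to compound or DMSO vehicle for 3 days in RPMI-1640 or DMEM with 10% FBS at 37 °C, 5% CO2. MTT (3 mg/ml) was added for 3 h at 37 °C, formazan was dissolved in DMSO and absorbance read at 570 nm. IC50 from three independent experiments, mean ± SD.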

BXPC-3 [1] = assay: Antiproliferative activity against human BxPC-3 cells assessed as reduction in cell viability incubated for 3 days by MTT assay; type: functional, cell-based; details: BXPC-3, 72 h
HEK293 = assay: Antiproliferative activity against human HEK293 cells assessed as reduction in cell viability incubated for 24 hrs by MTT assay; type: functional, cell-based; details: HEK293, 24 h
Method in brief: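 HEK-293 cells were treated with compound for 24 h, in parallel with the luciferase reporter assay. Viability was read by MTT absorbance at 570 nm, and IC50 was taken from three independent experiments.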

OVCAR-3 = assay: Antiproliferative activity against human OVCAR-3 cells assessed as reduction in cell viability incubated for 3 days by MTT assay; type: functional, cell-based; details: OVCAR-3, 72 h; method in brief: as §1
[2] = Selectivity index, ratio of IC50 for antiproliferative activity against STAT3 knockout human OVCAR-3 cells to IC50 for wild type human OVCAR-3 cells; type: functional
[3] = target: T1, Protein cereblon/Signal transducer and activator of transcription 3 (Homo sapiens, UniProt P40763+Q96SW2); assay: Protac activity at CRBN/STAT3 in human OVCAR-3 cells assessed as depletion of STAT3 at 2 to 20 uM after 12 hrs by western blot analysis; type: cell-based; details: dose 2-20 µM
[4] = target: T1, Protein cereblon/Signal transducer and activator of transcription 3; assay: Protac activity at CRBN/STAT3 in human OVCAR-3 cells assessed as decrease in STAT3 phosphorylation at 2 to 20 uM after 6 hrs by western blot analysis; type: cell-based; details: dose 2-20 µM
[5] = target: T1, Protein cereblon/Signal transducer and activator of transcription 3; assay: Protac activity at CRBN/STAT3 in human OVCAR-3 cells assessed as decrease in STAT3 expression at 2 to 10 uM incubated for 24 hrs in presence of proteasome inhibitor MG132 by western blot analysis; type: cell-based; details: dose 2-10 µM
[6] = target: T1, Protein cereblon/Signal transducer and activator of transcription 3; assay: Protac activity at CRBN/STAT3 in human OVCAR-3 cells assessed as induction of STAT3 degradation at 1 to 20 uM incubated for 12 hrs in presence of competitive CRBN ligand pomalidomide by western blot analysis; type: cell-based; details: dose 1-20 µM
[7] = target: Protein cereblon/Signal transducer and activator of transcription 1-alpha/beta (Homo sapiens) (UniProt P42224+Q96SW2); assay: Protac activity at CRBN/STAT1 in human OVCAR-3 cells assessed as decrease in STAT1 expression levels at 2 to 20 uM after 12 hrs by western blot analysis; type: cell-based; details: dose 2-20 µM
[8] = target: T1, Protein cereblon/Signal transducer and activator of transcription 3; assay: Protac activity at CRBN/STAT3 in human BxPC-3 cells assessed as decrease in STAT3 expression level after 12 hrs by western blot analysis; type: cell-based
[9] = target: T1, Protein cereblon/Signal transducer and activator of transcription 3; assay: Protac activity at CRBN/STAT3 in human BxPC-3 cells assessed as induction of STAT3 degradation at 1 to 5 uM after 12 hrs in presence of proteasome inhibitor bortezomib by western blot analysis; type: cell-based; details: dose 1-5 µM
BXPC-3 [10] = assay: Reduction in NQO1 levels in human BxPC-3 cells at 1 to 10 uM incubated for 16 hrs by western blot analysis; type: functional, cell-based; details: dose 1-10 µM
Method in brief: (§2)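 BxPC-3 cells seeded at 500 × 10^3 per well in 6-well plates, treated 16 h. Sonication lysis at 4 °C in Tris/NaCl/Triton/SDS buffer pH 7.4 with protease and phosphatase inhibitors, BCA protein assay, SDS-PAGE, PVDF transfer. Probed for STAT3, pSTAT3 and NQO1 with GAPDH loading control; fluorescent secondary detection.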

[11] = test system: G1 to S phase transition protein 1 homolog GSPT1 (Homo sapiens); assay: Protac activity at CRBN/STAT3 in human BxPC-3 cells assessed as effect on GSPT1 protein expression level at 1 to 10 uM incubated for 16 hrs by western blot analysis; details: dose 1-10 µM
[12] = target: T1, Protein cereblon/Signal transducer and activator of transcription 3; assay: Protac activity at CRBN/STAT3 in human BxPC-3 cells assessed as effect on STAT3 expression level at 0.5 uM incubated for 16 hrs by western blot analysis; type: cell-based; method in brief: as §2
[13] = target: Signal transducer and activator of transcription 3 (Homo sapiens) (UniProt P40763); assay: Inhibition of STAT3 phosphorylation in human BxPC-3 cells at 0.5 uM after 16 hrs by western blot analysis; type: cell-based
Method in brief: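 Cells were seeded in 6-well plates (BxPC-3 500 × 10^3, MIA PaCa-2 200 × 10^3 cells/well) and exposed to compound for 16 h. Lysis was at 4 °C by sonication in Tris/NaCl/Triton/SDS buffer, pH 7.4, with protease and phosphatase inhibitors. Lysates were run on SDS-PAGE, transferred to PVDF and probed for STAT3, pSTAT3 and NQO1 with GAPDH as loading control. Immunoblots were imaged on an Odyssey system.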

IC50 (MIA PaCa-2)	IC50 (BXPC-3 [1])	SMILES	also measured
10.5 µM	23.8 µM	O=C(COc1cccc2c1C(=O)N(C1CCC(=O)NC1=O)C2=O)NCCCCNC(=O)c1cc2c(o1)C(=O)c1ccccc1C2=O (stereo unspecified)	IC50 (HEK293): > 30 µM
3 µM	4.2 µM	O=C1CCC(N2C(=O)c3cccc(NCCCCCCNC(=O)c4cc5c(o4)C(=O)c4ccccc4C5=O)c3C2=O)C(=O)N1 (stereo unspecified)	–
1.3 µM	4.3 µM	O=C1CCC(N2C(=O)c3cccc(NCCOCCOCCNC(=O)c4cc5c(o4)C(=O)c4ccccc4C5=O)c3C2=O)C(=O)N1 (stereo unspecified)	IC50 (OVCAR-3): 0.3 µM; Ratio IC50 [2]: >6; Activity [3]: Active; Activity [4]: Active; Activity [5]: Active; Activity [6]: Active; Activity [7]: Active; DC50 [8]: 7.8 µM; Activity [9]: Active; Activity (BXPC-3 [10]): Active; Activity [11]: inactive
14.5 µM	> 30 µM	Cc1ncsc1-c1ccc(CNC(=O)[C@@H]2C[C@@H](O)CN2C(=O)[C@@H](NC(=O)COCCOCCNC(=O)c2cc3c(o2)C(=O)c2ccccc2C3=O)C(C)(C)C)cc1	IC50 (HEK293): > 30 µM
–	0.6 µM	O=C1CCC(N2C(=O)c3cccc(NCCCC4CCN(CCNC(=O)c5cc6c(o5)C(=O)c5ccccc5C6=O)CC4)c3C2=O)C(=O)N1 (stereo unspecified)	–
4.4 µM	10.1 µM	O=C1CCC(N2C(=O)c3cccc(NCCOCCOCCOCCOCCNC(=O)c4cc5c(o4)C(=O)c4ccccc4C5=O)c3C2=O)C(=O)N1 (stereo unspecified)	IC50 (HEK293): > 10 µM
2.6 µM	4.6 µM	O=C1CCC(N2C(=O)c3cccc(NCCOCCNC(=O)c4cc5c(o4)C(=O)c4ccccc4C5=O)c3C2=O)C(=O)N1 (stereo unspecified)	–
2.7 µM	3.5 µM	O=C1CCC(N2C(=O)c3cccc(NCCCNC(=O)c4cc5c(o4)C(=O)c4ccccc4C5=O)c3C2=O)C(=O)N1 (stereo unspecified)	–
6.4 µM	13.8 µM	O=C1CCC(N2Cc3c(CCCCCNC(=O)c4cc5c(o4)C(=O)c4ccccc4C5=O)cccc3C2=O)C(=O)N1 (stereo unspecified)	–
3.7 µM	6 µM	O=C(COc1cccc2c1C(=O)N(C1CCC(=O)NC1=O)C2=O)NCCOCCOCCOCCNC(=O)c1cc2c(o1)C(=O)c1ccccc1C2=O (stereo unspecified)	–
> 30 µM	> 30 µM	Nc1cccc2c1C(=O)N(C1CCC(=O)NC1=O)C2=O (stereo unspecified) [POMALIDOMIDE]	–
1.1 µM	1.1 µM	O=C1CCC(N2C(=O)c3cccc(NCCC4CCN(CCNC(=O)c5cc6c(o5)C(=O)c5ccccc5C6=O)CC4)c3C2=O)C(=O)N1 (stereo unspecified)	–
–	–	O=C(NCCN1CCCCC1)c1cc2c(o1)C(=O)c1ccccc1C2=O	Activity [12]: inactive; inhibition [13]: Active
3.8 µM	8.2 µM	O=C1CCC(N2C(=O)c3cccc(OCCOCCOCCNC(=O)c4cc5c(o4)C(=O)c4ccccc4C5=O)c3C2=O)C(=O)N1 (stereo unspecified)	–
